In ChEMBL document CHEMBL3734698, “1H-Pyrazolo[3,4-g]hexahydro-isoquinolines as potent GR antagonists with reduced hERG inhibition and an improved pharmacokinetic profile” (Bioorg Med Chem Lett, 2015):
pIC50, pKi: −log10 of the molar value. Active and inactive are the calls of the source. No cut-off for these calls is given here.

Assays:
[1] = test system: Rattus norvegicus; assay: Reduction in cortisone-induced glucose level in rat at 30 mg/kg, po bid; type: functional, organism-based
Outline: (§1)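 Rats received cortisone 30 mg/kg sc once daily for six days. Test agent was given orally twice daily at 30 mg/kg. Glucose and insulin levels were compared with cortisone-only and no-cortisone controls, with mifepristone at the same oral regimen as positive control.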

[2] = test system: Rattus norvegicus; assay: Reduction in cortisone-induced insulin level in rat at 30 mg/kg, po bid; type: functional, organism-based; outline: as §1
[3] = molecular target: T1, Glucocorticoid receptor (Homo sapiens, UniProt P04150); assay: Antagonist activity at glucocorticoid receptor in human HepG2 cells assessed as inhibition of glucocorticoid-induced TAT activity after 24 hrs; type: cell-based
T1 sequence (P04150 whole entry): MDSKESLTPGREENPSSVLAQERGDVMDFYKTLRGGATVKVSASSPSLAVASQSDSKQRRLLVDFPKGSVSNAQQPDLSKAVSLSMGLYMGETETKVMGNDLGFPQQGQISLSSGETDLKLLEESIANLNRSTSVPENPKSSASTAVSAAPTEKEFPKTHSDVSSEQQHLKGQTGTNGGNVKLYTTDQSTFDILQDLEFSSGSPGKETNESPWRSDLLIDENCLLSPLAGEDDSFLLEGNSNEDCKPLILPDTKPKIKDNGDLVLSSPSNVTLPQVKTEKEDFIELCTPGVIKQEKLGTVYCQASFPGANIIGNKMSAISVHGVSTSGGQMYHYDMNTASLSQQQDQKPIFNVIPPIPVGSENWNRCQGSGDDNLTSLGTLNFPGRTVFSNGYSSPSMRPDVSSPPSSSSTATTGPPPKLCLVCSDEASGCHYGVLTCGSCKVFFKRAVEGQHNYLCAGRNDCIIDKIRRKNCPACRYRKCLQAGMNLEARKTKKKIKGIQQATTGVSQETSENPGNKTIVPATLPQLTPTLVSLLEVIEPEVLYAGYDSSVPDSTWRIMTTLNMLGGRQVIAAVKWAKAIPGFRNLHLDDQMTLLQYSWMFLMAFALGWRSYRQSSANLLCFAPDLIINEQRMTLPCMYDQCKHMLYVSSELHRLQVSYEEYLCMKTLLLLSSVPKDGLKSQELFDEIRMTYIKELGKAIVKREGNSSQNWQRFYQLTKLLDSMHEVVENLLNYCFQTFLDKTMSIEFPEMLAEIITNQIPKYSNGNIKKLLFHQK

[4] = molecular target: T1, Glucocorticoid receptor; assay: Binding affinity to human recombinant glucocorticoid receptor by fluorescence polarization assay
[5] = molecular target: T2, hERG (KCNH2) (Homo sapiens, UniProt Q12809); assay: Inhibition of human ERG at 1 uM by patch clamp technique
T2 sequence (Q12809 whole entry): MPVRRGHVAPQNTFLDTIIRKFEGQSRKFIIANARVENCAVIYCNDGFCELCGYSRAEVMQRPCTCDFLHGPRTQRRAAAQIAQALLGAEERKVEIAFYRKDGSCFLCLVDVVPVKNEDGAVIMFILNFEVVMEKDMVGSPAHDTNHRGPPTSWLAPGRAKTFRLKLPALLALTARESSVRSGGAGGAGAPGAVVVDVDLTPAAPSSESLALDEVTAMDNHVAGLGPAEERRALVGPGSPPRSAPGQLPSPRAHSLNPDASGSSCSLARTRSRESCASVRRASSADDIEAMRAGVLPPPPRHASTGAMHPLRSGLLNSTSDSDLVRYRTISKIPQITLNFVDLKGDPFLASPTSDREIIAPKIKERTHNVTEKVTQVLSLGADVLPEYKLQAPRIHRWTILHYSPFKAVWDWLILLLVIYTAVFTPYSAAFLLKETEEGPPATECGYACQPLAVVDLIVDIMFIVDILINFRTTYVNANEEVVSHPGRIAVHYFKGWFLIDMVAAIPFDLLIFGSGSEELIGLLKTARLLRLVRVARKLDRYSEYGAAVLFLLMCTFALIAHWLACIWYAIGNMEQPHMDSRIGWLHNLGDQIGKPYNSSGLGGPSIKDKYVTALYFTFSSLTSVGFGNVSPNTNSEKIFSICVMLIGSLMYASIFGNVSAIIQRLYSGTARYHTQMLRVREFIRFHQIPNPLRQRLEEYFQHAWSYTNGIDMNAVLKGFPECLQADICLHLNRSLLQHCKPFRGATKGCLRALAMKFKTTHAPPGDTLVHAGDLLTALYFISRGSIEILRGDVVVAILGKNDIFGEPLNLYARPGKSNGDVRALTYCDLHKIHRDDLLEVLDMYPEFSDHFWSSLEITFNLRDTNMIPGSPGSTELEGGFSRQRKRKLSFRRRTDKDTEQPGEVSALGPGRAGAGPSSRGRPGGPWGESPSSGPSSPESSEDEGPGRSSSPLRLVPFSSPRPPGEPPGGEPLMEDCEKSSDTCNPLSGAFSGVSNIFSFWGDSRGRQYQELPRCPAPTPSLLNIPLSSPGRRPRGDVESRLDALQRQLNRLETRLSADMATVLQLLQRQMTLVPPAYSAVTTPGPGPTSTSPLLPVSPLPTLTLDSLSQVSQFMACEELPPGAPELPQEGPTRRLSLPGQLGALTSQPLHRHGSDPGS

[6] = Cmax in rat at 5 mg/kg, po; type: ADME, organism-based; design: dose 5 mg/kg, route oral; settings: in vivo
Outline: (§2)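 Rat pharmacokinetics: oral dosing at 5 mg/kg in 10% DMSO in 0.5% aqueous methyl cellulose. Intravenous dosing at 1 mg/kg in 10% DMSO, 45% PEG400 and 45% propylene glycol. Plasma Cmax was taken after the oral dose and clearance after the iv dose, and oral bioavailability was derived.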

[7] = molecular target: T2, hERG (KCNH2); assay: Inhibition of human ERG at 10 uM by patch clamp technique
[8] = Clearance in rat at 1 mg/kg, iv; type: ADME, organism-based; settings: in vivo; outline: as §2
[9] = molecular target: Voltage-gated inwardly rectifying potassium channel KCNH2 (Homo sapiens, UniProt Q12809); assay: Inhibition of human ERG by patch clamp technique
Chain of Voltage-gated inwardly rectifying potassium channel KCNH2 (Q12809 whole entry): as above

[10] = molecular target: T3, Glucocorticoid receptor (Rattus norvegicus, UniProt P06536); assay: Antagonist activity at glucocorticoid receptor in rat H4IIEC3 cells assessed as glucocorticoid-induced TAT activity; type: cell-based
T3 sequence (P06536 whole entry): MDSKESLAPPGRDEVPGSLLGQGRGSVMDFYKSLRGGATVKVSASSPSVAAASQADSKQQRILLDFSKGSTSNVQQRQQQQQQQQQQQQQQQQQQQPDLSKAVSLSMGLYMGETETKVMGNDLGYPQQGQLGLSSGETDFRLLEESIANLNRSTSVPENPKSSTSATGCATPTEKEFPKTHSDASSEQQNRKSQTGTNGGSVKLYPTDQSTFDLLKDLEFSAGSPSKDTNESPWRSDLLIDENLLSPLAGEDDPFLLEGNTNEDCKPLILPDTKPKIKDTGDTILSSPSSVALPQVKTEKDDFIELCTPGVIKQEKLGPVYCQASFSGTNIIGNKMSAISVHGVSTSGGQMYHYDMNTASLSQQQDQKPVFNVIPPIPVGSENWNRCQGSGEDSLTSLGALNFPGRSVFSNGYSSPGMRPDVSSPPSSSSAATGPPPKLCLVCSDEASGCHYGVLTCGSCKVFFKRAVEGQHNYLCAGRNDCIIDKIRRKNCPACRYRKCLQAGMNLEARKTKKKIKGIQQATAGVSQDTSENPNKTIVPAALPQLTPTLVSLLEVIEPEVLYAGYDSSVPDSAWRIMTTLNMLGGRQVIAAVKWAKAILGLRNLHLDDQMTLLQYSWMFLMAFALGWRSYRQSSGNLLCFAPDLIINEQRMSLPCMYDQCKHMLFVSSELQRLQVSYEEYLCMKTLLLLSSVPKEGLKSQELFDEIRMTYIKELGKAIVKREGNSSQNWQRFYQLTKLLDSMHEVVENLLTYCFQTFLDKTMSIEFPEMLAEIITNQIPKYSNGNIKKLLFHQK
Outline: (§3)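 Glucocorticoid receptor antagonism was measured as blockade of dexamethasone-induced tyrosine amino transferase (TAT) activity. Cells were rat H4IIEC3 cells or primary hepatocytes from rat or cynomolgus monkey, as the line specifies.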

[11] = molecular target: T3, Glucocorticoid receptor; assay: (§4) Antagonist activity at glucocorticoid receptor in rat primary hepatocytes assessed as inhibition of glucocorticoid-induced TAT activity; type: cell-based, Hepatocyte; outline: as §3
[12] = molecular target: T4, Glucocorticoid receptor (Rattus norvegicus) (UniProt P06536); assay: as §4; type: cell-based; settings: Hepatocyte; outline: as §3
T4 sequence (whole entry): T3 sequence (P06536 whole entry)

[13] = test system: Rattus norvegicus; assay: Reduction in olanzapine-induced weight gain in rat at 20 mg/kg, po bid administered for 21 days measured from day 4 of compound dosing; type: functional, organism-based

| Compound | pKi [3] | pKi [4] | inhibition at 1 µM [5] [%] | inhibition at 10 µM [7] [%] | further results |
| --- | --- | --- | --- | --- | --- |
| CC#C[C@]1(O)CC[C@H]2[C@@H]3CCC4=CC(=O)CCC4=C3[C@@H](c3ccc(N(C)C)cc3)C[C@@]21C | – | – | – | – | Activity [1]: Active; Activity [2]: Active |
| O=C(c1cncs1)[C@]12Cc3cnn(-c4ccc(F)cc4)c3C=C1CCN(S(=O)(=O)c1ccc(C(F)(F)F)cc1)C2 | 6.59 | 9.48 | – | – | – |
| O=C(c1ncc[nH]1)[C@]12Cc3cnn(-c4ccc(F)cc4)c3C=C1CCN(S(=O)(=O)c1ccc(C(F)(F)F)cc1)C2 | 7.28 | 9.33 | – | – | – |
| O=C(c1ccco1)[C@]12Cc3cnn(-c4ccc(F)cc4)c3C=C1CCN(S(=O)(=O)c1ccc(C(F)(F)F)cc1)C2 | 7.51 | 9.77 | – | – | – |
| O=C(c1ccccn1)[C@]12Cc3cnn(-c4ccc(F)cc4)c3C=C1CCN(S(=O)(=O)c1ccc(C(F)(F)F)c(F)c1)C2 | 7.96 | 9.54 | 8 | 17 | Cmax [6]: 322 ng/mL; clearance [8]: 28.7 mL/min/kg |
| Cc1ccc(S(=O)(=O)N2CCC3=Cc4c(cnn4-c4ccc(F)cc4)C[C@]3(C(=O)c3ccccn3)C2)cc1 | 8.35 | 9.66 | 34 | 59 | – |
| O=C(c1ccccn1)[C@]12Cc3cnn(-c4ccc(F)cc4)c3C=C1CCN(S(=O)(=O)c1ccc(F)c(C(F)(F)F)c1)C2 | 8.01 | 9.14 | 16 | 31 | Cmax [6]: 112 ng/mL; clearance [8]: 103 mL/min/kg |
| O=C(c1nccs1)[C@]12Cc3cnn(-c4ccc(F)cc4)c3C=C1CCN(S(=O)(=O)c1ccc(C(F)(F)F)cc1)C2 | 7.74 | 9.64 | – | – | – |
| O=C(c1ccccn1)[C@]12Cc3cnn(-c4ccc(F)cc4)c3C=C1CCN(S(=O)(=O)c1cccc(Cl)c1)C2 | 7.96 | 9.60 | 14 | 35 | Cmax [6]: 112 ng/mL; clearance [8]: 70 mL/min/kg |
| Cc1ccccc1S(=O)(=O)N1CCC2=Cc3c(cnn3-c3ccc(F)cc3)C[C@]2(C(=O)c2ccccn2)C1 | 7.73 | 9.68 | 26 | 45 | – |
| O=C(c1ccccn1)[C@]12Cc3cnn(-c4ccc(F)cc4)c3C=C1CCN(S(=O)(=O)c1cccc(C(F)(F)F)c1)C2 | 7.85 | 10.00 | – | – | Cmax [6]: 155 ng/mL; clearance [8]: 40 mL/min/kg |
| N#Cc1cccc(S(=O)(=O)N2CCC3=Cc4c(cnn4-c4ccc(F)cc4)C[C@]3(C(=O)c3ccccn3)C2)c1 | 7.82 | 9.85 | 27 | 42 | – |
| O=C(c1ccccn1)[C@]12Cc3cnn(-c4ccc(F)cc4)c3C=C1CCN(S(=O)(=O)c1ccc(F)cc1)C2 | 7.80 | 9.89 | – | – | – |
| O=C(c1cocn1)[C@]12Cc3cnn(-c4ccc(F)cc4)c3C=C1CCN(S(=O)(=O)c1ccc(C(F)(F)F)cc1)C2 | 7.20 | 9.80 | – | – | – |
| O=C(c1ccccn1)[C@]12Cc3cnn(-c4ccc(F)cc4)c3C=C1CCN(S(=O)(=O)c1ccc(F)c(F)c1)C2 | 8.12 | 9.66 | 10 | 35 | Cmax [6]: 398 ng/mL; clearance [8]: 44 mL/min/kg |
| COc1cccc(S(=O)(=O)N2CCC3=Cc4c(cnn4-c4ccc(F)cc4)C[C@]3(C(=O)c3ccccn3)C2)c1 | 7.94 | 9.72 | 24 | 36 | pIC50 [9]: < 4.72 |
| O=C(c1ccccn1)[C@]12Cc3cnn(-c4ccc(F)cc4)c3C=C1CCN(S(=O)(=O)c1ccc(Cl)c(Cl)c1)C2 | 7.85 | 9.19 | 7 | 16 | pKi [10]: 8.07; pIC50 [9]: < 5.00; Cmax [6]: 437 ng/mL; pKi [11]: 6.82; Efficacy [12]: 74%; Activity [1]: Active; Activity [2]: Active |
| O=C(c1cccs1)[C@]12Cc3cnn(-c4ccc(F)cc4)c3C=C1CCN(S(=O)(=O)c1ccc(C(F)(F)F)cc1)C2 | 7.57 | 9.39 | – | – | – |
| Cc1cccc(S(=O)(=O)N2CCC3=Cc4c(cnn4-c4ccc(F)cc4)C[C@]3(C(=O)c3ccccn3)C2)c1 | 8.17 | 9.85 | 17 | 30 | – |
| O=C(c1cscn1)[C@]12Cc3cnn(-c4ccc(F)cc4)c3C=C1CCN(S(=O)(=O)c1ccc(C(F)(F)F)cc1)C2 | 7.66 | 9.85 | – | – | – |
| O=C(c1cnccn1)[C@]12Cc3cnn(-c4ccc(F)cc4)c3C=C1CCN(S(=O)(=O)c1ccc(C(F)(F)F)cc1)C2 | 7.01 | 9.68 | – | – | – |
| CCOC[C@]12Cc3cnn(-c4ccc(F)cc4)c3C=C1CCN(S(=O)(=O)c1ccc(C(F)(F)F)cc1)C2 | – | – | – | – | Activity [13]: Active |
| O=C(c1cccnc1)[C@]12Cc3cnn(-c4ccc(F)cc4)c3C=C1CCN(S(=O)(=O)c1ccc(C(F)(F)F)cc1)C2 | 6.82 | 9.08 | – | – | – |
